Measurements: ChEMBL document CHEMBL1125592, “Calcium channel blocking and positive inotropic activities of ethyl 5-cyano-1,4-dihydro-6-methyl-2-[(phenylsulfonyl)methyl]-4-aryl-3- pyridine-carboxylate and analogues. Synthesis and structure-activity relationships” (J Med Chem, 1991)
Active and inactive are the calls of the source. The calls are words filed in the database; no cut-off is given here.

What was measured:
[1] = molecular target: Voltage-gated L-type calcium channel (Rattus norvegicus, UniProt P22002+Q02485+P27732); assay: Affinity to bind dihydropyridine receptor (DHP receptor) by inhibiting the radioligand [3H]nitrendipine; type: protein assay
Procedure, shortened: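 [3H]nitrendipine displacement, rat brain cortical membranes. Each compound first screened at 1000 nM; if inhibition exceeded 40%, a four- to seven-point curve with unlabeled compound was run. IC50 generally mean of two experiments, each in triplicate. ">1000 nM" means under 40% inhibition of control binding at 1000 nM.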

Rattus norvegicus [2] = organism: Rattus norvegicus; assay: Cardiovascular activity in isolated rat heart, concentration producing 25% increase in CF (cardiac flow).; type: functional
Procedure, shortened: (§1)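 Isolated Langendorff-perfused rat heart. Coronary flow (CF), LV +dP/dtmax and heart rate recorded during exposure to test agent. Value is the concentration giving a 25% rise in CF or in LV +dP/dtmax, mean ± SE. At least two hearts per compound.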

Rattus norvegicus [3] = organism: Rattus norvegicus; assay: Cardiovascular activity in isolated rat heart, concentration producing 25% increase in LV + dP/dtmax.; type: functional; procedure, shortened: as §1

Row | Compound | IC50 [1] | EC25 (Rattus norvegicus [2]) | EC25 (Rattus norvegicus [3])
1 | CCOC(=O)C1=C(C)N=C(C[S+]([O-])c2ccc(OC)cc2)/C(=C(/O)OCC)C1c1ccccc1C(F)(F)F (stereo in doubt; 8a) | 21 nM |  | 
2 | CCO/C(O)=C1\C(C[S+]([O-])c2ccccc2)=NC(C)=C(C#N)C1c1ccccc1 (stereo not given) | > 1000 nM |  | 
3 | CCO/C(O)=C1\C(C[S+]([O-])c2ccccc2)=NC(C)=C(C#N)C1c1ccccn1 (stereo not given) | > 1000 nM |  | 
4 | CCO/C(O)=C1\C(CS(=O)(=O)c2ccccc2)=NC(C)=C(C#N)C1c1cccc([N+](=O)[O-])c1 (stereo not given) | 300 nM | 510 nM | 520 nM
5 | CCO/C(O)=C1\C(CSc2ccccc2)=NC(C)=C(C#N)C1c1cccc([N+](=O)[O-])c1 (stereo not given) | 870 nM |  | 
6 | CCO/C(O)=C1\C(CSc2ccccc2)=NC(C)=C(C#N)C1c1ccccn1 (stereo not given) | > 1000 nM |  | 
7 | CCOC(=O)C1=C(C)N=C(C[S+]([O-])c2ccccn2)/C(=C(/O)OCC)C1c1ccccc1C(F)(F)F (stereo not given) | 10 nM |  | 
8 | CCOC(=O)C1=C(CSc2ccccc2)N(CCN(CC)CC)C(C)=C(C#N)C1c1ccccc1C(F)(F)F (stereo not given) | 1000 nM |  | 
9 | CCO/C(O)=C1\C(C[S+]([O-])c2ccccc2)=NC(C)=C(C#N)C1c1ccco1 (stereo not given) | > 1000 nM |  | 
10 | CCOC(=O)C1=C(C)N=C(CSc2ccccc2)/C(=C(/O)OCC)C1c1cccnc1 (stereo not given) | 523 nM |  | 
11 | CCO/C(O)=C1\C(CSc2ccncc2)=NC(C)=C(C#N)C1c1cccc(Cl)c1Cl (stereo not given) | 1400 nM |  | 
12 | CC1=C(C#N)C(c2ccccc2C(F)(F)F)C(C(=O)O)=C(C[S+]([O-])c2ccccc2)N1 (stereo not given) | > 1000 nM |  | 
13 | CCO/C(O)=C1\C(CSc2ccncc2)=NC(C)=C(C#N)C1c1ccccc1Cl (stereo not given) | 366 nM |  | 
14 | CCO/C(O)=C1\C(CSc2ccccc2)=NC(C)=C(C#N)C1c1ccccc1 (stereo not given) | > 1000 nM |  | 
15 | CCO/C(O)=C1\C(C[S+]([O-])c2ccccc2)=NC(C)=C(C#N)C1C1CCCCC1 (stereo not given) | > 1000 nM |  | 
16 | CCO/C(O)=C1\C(CSc2ccccc2)=NC(C)=C(C#N)C1c1ccco1 (stereo not given) | 1354 nM |  | 
17 | CCOC(=O)C1=C(C)NC(C[S+]([O-])c2ccccc2C)=C(C(=O)OCC)C1c1ccccc1C(F)(F)F (stereo in doubt; 10b) | 170 nM |  | 
18 | CCOC(=O)C1=C(C)N=C(C[S+]([O-])c2ccccc2)/C(=C(/O)OCC)C1c1cccnc1 (stereo not given) | > 1000 nM |  | 

Row | Compound | IC50 [1] | EC25 (Rattus norvegicus [2]) | EC25 (Rattus norvegicus [3])
19 | CCO/C(O)=C1\C(CS(=O)(=O)c2ccncc2)=NC(C)=C(C#N)C1c1cccc(Cl)c1Cl (stereo not given) | 434 nM |  | 
20 | CCOC(=O)C1=C(C)N=C(CSc2ccncc2)/C(=C(/O)OCC)C1c1ccccc1C(F)(F)F (stereo not given) | 32.5 nM |  | 
21 | CCO/C(O)=C1\C(C(C)S(=O)(=O)c2ccccc2)=NC2=C(C(=O)CCC2)C1c1ccccc1C(F)(F)F (stereo not given) |  | 1400 nM | <100 nM
22 | CCOC(=O)C1=C(C)N=C(CSc2ccccn2)/C(=C(/O)OCC)C1c1ccccc1C(F)(F)F (stereo not given) | 51 nM |  | 
23 | CCO/C(O)=C1\C(CSc2ccncc2)=NC(C)=C(C#N)C1c1ccccn1 (stereo not given) | > 1000 nM |  | 
24 | CCO/C(O)=C1\C(C[S+]([O-])c2ccccc2)=NC(C)=C(C#N)C1c1ccccc1OC(F)F (stereo not given) | > 1000 nM |  | 
25 | CCOC(=O)C1=C(C)NC(C[S+]([O-])c2ccccc2C)=C(C(=O)OCC)C1c1ccccc1C(F)(F)F (stereo in doubt; 10a) | 160 nM |  | 
26 | CCOC(=O)C1=C(C[S+]([O-])c2ccccc2)NC(C)=C(C#N)C1c1cccc([N+](=O)[O-])c1 (stereo in doubt; 32a) | > 1000 nM |  | 2500 nM
27 | CC1=C(C#N)C(c2ccccc2C(F)(F)F)/C(=C(\O)OCCN2CCOCC2)C(C[S+]([O-])c2ccccc2)=N1 (stereo not given) | > 1000 nM |  | 
28 | CCOC(=O)C1=C(C[S+]([O-])c2ccccc2)NC(C)=C(C#N)C1c1cccc([N+](=O)[O-])c1 (stereo in doubt; 32b) | > 1000 nM |  | 3000 nM
29 | CCOC(=O)C1=C(C[S+]([O-])c2ccccc2)NC(C)=C(C#N)C1c1ccccc1C(F)(F)F (stereo in doubt; 29a) | 1600 nM |  | 120 nM
30 | CCOC(=O)C1=C(C[S+]([O-])c2ccccc2)N(C)C(C)=C(C#N)C1c1ccccc1C(F)(F)F (stereo not given) | > 1000 nM |  | 
31 | CCOC(=O)C1=C(CS(=O)(=O)c2ccccc2)N(C)C2=C(C(=O)CCC2)C1c1ccccc1C(F)(F)F (stereo not given) |  | 180 nM | <100 nM
32 | CCOC(=O)C1=C(C)N=C(C[S+]([O-])c2ccc(OC)cc2)/C(=C(/O)OCC)C1c1ccccc1C(F)(F)F (stereo in doubt; 8b) | 18 nM |  | 
33 | CCOC(=O)C1=C(C)N=C(C[S+]([O-])c2ccncc2)/C(=C(/O)OCC)C1c1ccccc1C(F)(F)F (stereo not given) | 37.4 nM |  | 
34 | CC1=C(C#N)C(c2ccccc2C(F)(F)F)C(C(=O)O)=C(CSc2ccccc2)N1 (stereo not given) | > 1000 nM |  | 
35 | CCOC(=O)C1=C(C)N=C(C[S+]([O-])c2ccccc2)/C(=C(/O)OCC)C1c1ccccc1C(F)(F)F (stereo not given) | 27 nM |  | 

More lines, main results first:

Row | IC50 [1] | Compound | EC25 (Rattus norvegicus [2]) | EC25 (Rattus norvegicus [3])
36 | > 500 nM | CCO/C(O)=C1\C(CS(=O)(=O)c2ccccc2Cl)=NC(C)=C(C#N)C1c1ccccc1C(F)(F)F (stereo not given) | 350 nM | 360 nM
37 | 100 nM | CCO/C(O)=C1\C(CSc2ccc(Cl)cc2)=NC(C)=C(C#N)C1c1ccccc1C(F)(F)F (stereo not given) |  | 
38 | 71 nM | CCO/C(O)=C1\C(CSc2ccc(OC)cc2)=NC(C)=C(C#N)C1c1ccccc1C(F)(F)F (stereo not given) |  | 
39 | 580 nM | C=CCO/C(O)=C1\C(CSc2ccccc2)=NC(C)=C(C#N)C1c1ccccc1C(F)(F)F (stereo not given) |  | 
40 | > 1000 nM | CCO/C(O)=C1\C(CS(=O)(=O)c2ccccc2)=NC(C)=C(C#N)C1c1cccnc1 (stereo not given) |  | 
41 | 69 nM | CCO/C(O)=C1\C(CSc2ccc(Cl)c(Cl)c2)=NC(C)=C(C#N)C1c1ccccc1C(F)(F)F (stereo not given) |  | 
42 | 1410 nM | CCO/C(O)=C1\C(CS(=O)(=O)c2ccncc2)=NC(C)=C(C#N)C1c1ccccc1C (stereo not given) |  | 
43 | 1000 nM | CCO/C(O)=C1\C(CSc2ccncc2)=NC(C)=C(C#N)C1c1ccccc1C(F)(F)F (stereo not given) |  | 
44 | > 1000 nM | CCO/C(O)=C1\C(C[S+]([O-])c2ccccc2C)=NC(C)=C(C#N)C1c1ccccc1C(F)(F)F (stereo not given) | 800 nM | 130 nM
45 | > 1000 nM | CCO/C(O)=C1\C(C[S+]([O-])c2ccc(NC(C)=O)cc2)=NC(C)=C(C#N)C1c1ccccc1C(F)(F)F (stereo not given) |  | 
46 | 267 nM | CCO/C(O)=C1\C(CSc2ccccc2F)=NC(C)=C(C#N)C1c1ccccc1C(F)(F)F (stereo not given) |  | 
47 | 681 nM | CCO/C(O)=C1\C(C[S+]([O-])c2ccc(Cl)c(Cl)c2)=NC(C)=C(C#N)C1c1ccccc1C(F)(F)F (stereo not given) |  | 
48 | 1000 nM | CO/C(O)=C1\C(CSc2ccccc2)=NC(C)=C(C#N)C1c1ccccc1C(F)(F)F (stereo not given) |  | 
49 | 1100 nM | CCO/C(O)=C1\C(C[S+]([O-])c2ccncc2)=NC(C)=C(C#N)C1c1ccccc1C(F)(F)F (stereo not given) | inactive | 1200 nM
50 | > 1000 nM | CCO/C(O)=C1\C(CS(=O)(=O)c2ccccc2C)=NC(C)=C(C#N)C1c1ccccc1C(F)(F)F (stereo not given) | 470 nM | 320 nM
51 | 390 nM | CC1=C(C#N)C(c2ccccc2C(F)(F)F)/C(=C(\O)OC(C)C)C(CS(=O)(=O)c2ccccc2)=N1 (stereo not given) | <100 nM | inactive
52 | > 1000 nM | CCO/C(O)=C1\C(C[S+]([O-])c2ccc(Cl)cc2)=NC(C)=C(C#N)C1c1ccccc1C(F)(F)F (stereo not given) |  | 
53 | 205 nM | CCO/C(O)=C1\C(CSc2ccc(NC(C)=O)cc2)=NC(C)=C(C#N)C1c1ccccc1C(F)(F)F (stereo not given) | 260 nM | inactive

Row | IC50 [1] | Compound | EC25 (Rattus norvegicus [2]) | EC25 (Rattus norvegicus [3])
54 | 36 nM | CCO/C(O)=C1\C(CSc2ccccc2Cl)=NC(C)=C(C(=O)OC)C1c1ccccc1C(F)(F)F (stereo not given) |  | 
55 | > 1000 nM | CCO/C(O)=C1\C(CS(=O)(=O)c2ccccc2)=NC(C)=C(C#N)C1c1ccccn1 (stereo not given) |  | 
56 | 254 nM | CCO/C(O)=C1\C(CS(=O)(=O)c2ccccc2)=NC(C)=C(C#N)C1c1ccco1 (stereo not given) |  | 
57 | > 1000 nM | CCO/C(O)=C1\C(CSc2ccccc2Cl)=NC(C)=C(C#N)C1c1ccccc1C(F)(F)F (stereo not given) |  | 
58 | > 1000 nM | CCCCc1ccc(SCC2=NC(C)=C(C#N)C(c3ccccc3C(F)(F)F)/C2=C(\O)OCC)c(C)c1 (stereo not given) |  | 
59 | > 1000 nM | CCO/C(O)=C1\C(CS(=O)(=O)c2ccccc2)=NC(C)=C(C#N)C1c1cccc[n+]1[O-] (stereo not given) |  | 
60 | 1000 nM | CC1=C(C#N)C(c2ccccc2C(F)(F)F)/C(=C(\O)OCCC#N)C(CSc2ccccc2)=N1 (stereo not given) |  | 
61 | 49 nM | CCOC(=O)C1=C(C)N=C(CSc2ccccc2C)/C(=C(/O)OCC)C1c1ccccc1C(F)(F)F (stereo not given) |  | 
62 | > 1000 nM | CC1=C(C#N)C(c2ccccc2C(F)(F)F)/C(=C(\O)OCC(O)CO)C(CS(=O)(=O)c2ccccc2)=N1 (stereo not given) |  | 
63 | 1900 nM | CCO/C(O)=C1\C(C[S+]([O-])c2ccccn2)=NC(C)=C(C#N)C1c1ccccc1C(F)(F)F (stereo not given) |  | 
64 | 450 nM | CCO/C(O)=C1\C(CSc2ccccc2)=NC(C)=C(C#N)C1c1ccccc1C(F)(F)F (stereo not given) |  | 
65 | > 1000 nM | CCCCc1ccc(S(=O)(=O)CC2=NC(C)=C(C#N)C(c3ccccc3C(F)(F)F)/C2=C(\O)OCC)c(C)c1 (stereo not given) |  | 
66 | 1000 nM | CC1=C(C#N)C(c2ccccc2C(F)(F)F)/C(=C(\O)OCCO)C(C[S+]([O-])c2ccccc2)=N1 (stereo not given) |  | 
67 | 720 nM | CCO/C(O)=C1\C(CS(=O)(=O)c2ccccc2)=NC(C)=C(C#N)C1c1ccccc1Cl (stereo not given) |  | 
68 | 713 nM | CCO/C(O)=C1\C(CS(=O)(=O)c2ccncc2)=NC(C)=C(C#N)C1c1ccccc1Cl (stereo not given) |  | 
69 | 1.6 nM | CCOC(=O)C1=C(C)N=C(CSc2ccccc2)/C(=C(/O)OCC)C1c1ccccc1C(F)(F)F (stereo not given) |  | 
70 | > 1000 nM | CCO/C(O)=C1\C(CSc2ccccc2C)=NC(C)=C(C#N)C1c1ccccc1C(F)(F)F (stereo not given) |  | 
71 | > 1000 nM | CCO/C(O)=C1\C(CSc2ccccn2)=NC(C)=C(C#N)C1c1ccccc1C(F)(F)F (stereo not given) |  | 
